Experimental data gathered from unrelated publications.
Protocols differ between the studies behind these lines.
Action: inhibitor
rep main protease: Replicase polyprotein 1ab, main protease (rep, Severe acute respiratory syndrome coronavirus 2, UniProt P0DTD1)
rep papain-like protease: Replicase polyprotein 1ab, papain-like protease (rep, Severe acute respiratory syndrome coronavirus 2, UniProt P0DTD1)
rep methyltransferase: Replicase polyprotein 1ab, methyltransferase (rep, Severe acute respiratory syndrome coronavirus 2, UniProt P0DTD1)

Structure (SMILES) | target | effect on | method | pH | IC50 [µM]
COC(=O)N[C@H](C(=O)N[C@@H](Cc1ccccc1)[C@@H](O)CN(Cc1ccc(-c2ccccn2)cc1)NC(=O)[C@@H](NC(=O)OC)C(C)(C)C)C(C)(C)C | rep main protease | enzyme activity in cells | – | – | > 60
Oc1ccc2ccccc2c1SSc1c(O)ccc2ccccc12 | rep main protease | enzyme activity | – | – | 0.5
COc1cc(C[C@@H](C)[C@@H](C)Cc2cc(O)c(OC)c(OC)c2)cc(O)c1OC | rep main protease | enzyme activity | FRET | – | 3.07
Nc1nc2nc[nH]c2c(=S)[nH]1 | rep papain-like protease | enzyme activity | FRET | pH 7.5 | > 60
CN(C(=O)[C@H](Cc1ccccc1)NC(=O)[C@@H](NC(=O)OCc1ccccc1)C(C)(C)C)N(C#N)CCC(N)=O | rep main protease | enzyme activity | – | – | 0.236
CC(C)c1nc(CN(C)C(=O)N[C@@H](CCN2CCOCC2)C(=O)N[C@H](CC[C@H](Cc2ccccc2)NC(=O)OCc2cncs2)Cc2ccccc2)cs1 | rep main protease | enzyme activity in cells | – | – | > 20
Cc1cccc(C)c1OCC(=O)N[C@@H](Cc1ccccc1)[C@@H](O)C[C@H](Cc1ccccc1)NC(=O)[C@H](C(C)C)N1CCCNC1=O | rep main protease | enzyme activity | – | – | 206
Cc1coc2c1C(=O)C(=O)c1c-2ccc2c1CCCC2(C)C | rep papain-like protease | enzyme activity | FRET | pH 7.5 | 15.3
Cc1c[nH]c2ncc(C(=O)N[C@H]3[C@H](CNc4cc(=O)n5ccccc5n4)CCC34CCC4)cc12 | rep main protease | enzyme activity | – | – | 32.7
CC(=O)N[C@@H](CS)C(=O)O | rep main protease | enzyme activity | – | – | > 450
Clc1ccc(C(Cn2ccnc2)OCc2csc3c(Cl)cccc23)c(Cl)c1 (stereo not drawn) | rep main protease | enzyme activity in cells | – | – | 7.45
O=C(CC1Sc2ncnn2C1=O)Nc1ccc(Br)cc1 (stereo not drawn) | rep main protease | enzyme activity | fluorescence | – | > 20
COc1ccc2nc(NC(=O)CSc3nc4ccccc4c4nnnn34)sc2c1 | rep methyltransferase | enzyme activity | – | – | 44.8
O=C(Cn1nnc2ccccc21)Nc1ccccc1N1CCc2sccc2C1 | rep main protease | enzyme activity | FRET | – | > 100
Cc1cccc(C)c1OCC(=O)N[C@@H](Cc1ccccc1)[C@@H](O)C[C@H](Cc1ccccc1)NC(=O)[C@H](C(C)C)N1CCCNC1=O | rep main protease | enzyme activity in cells | – | – | > 20
O=C1c2ccccc2NC(c2cc([N+](=O)[O-])ccc2O)N1N=Cc1cc([N+](=O)[O-])ccc1O (stereo not drawn) | rep main protease | enzyme activity in cells | – | – | > 40
N#Cc1c(N)[nH]c2cc(/C=C/c3cccc(F)c3)ccc12 | rep papain-like protease | enzyme activity | fluorescence | – | > 100
N#CC(C(N)=O)=C1Oc2c(cc(O)cc2-c2ccc(Cl)c(Cl)c2)S1 | rep methyltransferase | enzyme activity | – | – | 45

Structure (SMILES) | target | effect on | method | pH | IC50 [µM]
COC(=O)C1=C(C)NC(C)=C(C(=O)OCCN2CCN(C(c3ccccc3)c3ccccc3)CC2)C1c1cccc([N+](=O)[O-])c1 (stereo not drawn) | rep main protease | enzyme activity | luciferase | – | > 240
COc1ccc(-c2nc(NC(=O)c3ccc(C)c(F)c3)n[nH]2)cc1OC | rep main protease | enzyme activity | – | – | 0.47
Cc1cc(-c2nn3c(-c4ccccc4)nnc3s2)c2ccccc2n1 | rep methyltransferase | enzyme activity | – | – | 40.4
CC(C)C[C@H](NC(=O)OCc1ccccc1)C(=O)N(C)N(C#N)CCC(N)=O | rep main protease | enzyme activity | – | – | 1.45
Oc1c(Cl)cc(Cl)c(Cl)c1Cc1c(O)c(Cl)cc(Cl)c1Cl | rep methyltransferase | enzyme activity | – | – | 8.65
COc1cc(-c2ccc(/N=N/c3ccc4c(S(=O)(=O)O)cc(S(=O)(=O)O)c(N)c4c3O)c(OC)c2)ccc1/N=N/c1ccc2c(S(=O)(=O)O)cc(S(=O)(=O)O)c(N)c2c1O | rep main protease | enzyme activity | – | – | 9.82
Nc1ccc(C(=O)N2CC3(CCC3)C[C@H]2CNC(=O)c2cncc3ccccc23)cc1O | rep main protease | enzyme activity | – | – | 29.6
c1cnc(SCc2cccnc2)nc1 | rep main protease | enzyme activity | – | – | 0.15
CN(C)[C@@H]1C(O)=C(C(N)=O)C(=O)[C@@]2(O)C(O)=C3C(=O)c4c(O)cccc4[C@@](C)(O)[C@H]3[C@H](O)[C@@H]12 | rep main protease | enzyme activity | luciferase | – | > 240
Cc1ccc(C(=O)Nc2ccc(S(=O)(=O)O)c3cc(S(=O)(=O)O)cc(S(=O)(=O)O)c23)cc1NC(=O)c1cccc(NC(=O)Nc2cccc(C(=O)Nc3cc(C(=O)Nc4ccc(S(=O)(=O)O)c5cc(S(=O)(=O)O)cc(S(=O)(=O)O)c45)ccc3C)c2)c1 | rep methyltransferase | enzyme activity | – | – | 105
CCN(CC)S(=O)(=O)c1cccc(-n2sc3ccccc3c2=O)c1 | rep main protease | enzyme activity | – | – | > 20
CC1(C)CC(=O)c2c(oc3c(Cl)cc(NS(=O)(=O)c4ccc5ccccc5c4)cc23)C1 | rep methyltransferase | enzyme activity | – | – | 87
CC[N+](C)(CC)CCC[n+]1c(-c2ccccc2)c2cc(N)ccc2c2ccc(N)cc21 | rep main protease | enzyme activity | – | – | > 20
Cc1ccc(-c2nc(N3CCN(C)CC3)s[n+]2-c2ccccc2)cc1 | rep main protease | enzyme activity | – | – | 0.534
O=C(O)c1nnn(-c2nccs2)c1-c1ccc2c(c1)OCO2 | rep methyltransferase | enzyme activity | – | – | 55.8
N=C(N)NN=C1C=CC(=NNC(N)=S)C=C1 | rep main protease | enzyme activity | – | – | 9.3
CC(=O)[C@]1(O)Cc2c(O)c3c(c(O)c2[C@@H](O[C@H]2C[C@H](N)[C@H](O)[C@H](C)O2)C1)C(=O)c1ccccc1C3=O | rep methyltransferase | enzyme activity | – | – | 38.5
CCc1ccc(/C=C/C(=O)Nc2ccc(C(C)=O)cc2)o1 | rep main protease | enzyme activity | – | – | 5
